Tests used:
[1] = test system: Radical scavenging activity; test: Antioxidant activity assessed as DPPH free radical scavenging activity after 30 mins; assay type: functional
Rattus norvegicus = species on record: Rattus norvegicus; test: Reduction of total thiol content in Wistar rat liver mitochondria after 1 hr by DTNB method; assay type: functional
Method in brief: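 Wistar rat liver mitochondria isolated by differential centrifugation (1500 × g, then 10,000 × g, 10 min, 4 °C) and suspended in Tris-HCl 0.05 M/sucrose 0.25 M/KCl/MgCl2/Na2HPO4, pH 7.4. Protein by Bradford. Mitochondria (1 mg/mL) exposed 1 h to compound, then total thiols measured by DTNB at 412 nm against a GSH standard curve; mean ± SD, n = 3.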

MOLT-4 = test: Cytotoxicity against human MOLT4 cells after 72 hrs by MTT assay; assay type: functional, cell-based; conditions: MOLT-4, 72 h
Method in brief: (§1)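 MCF-7 grown as monolayer, K562 and MOLT-4 in suspension; seeded at 30,000, 40,000 and 40,000 cells/ml respectively and incubated overnight at 37 °C. Compounds dissolved in DMSO, diluted in medium, final DMSO ≤0.5%; cisplatin as reference.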

MCF7 = test: Cytotoxicity against human MCF7 cells after 72 hrs by MTT assay; assay type: functional, cell-based; conditions: MCF7, 72 h; method in brief: as §1
K562 = test: Cytotoxicity against human K562 cells after 72 hrs by MTT assay; assay type: functional, cell-based; conditions: K562, 72 h; method in brief: as §1
[2] = Antioxidant activity assessed as ferric ion reducing ability after 20 mins by FRAP assay relative to quercetin; assay type: functional
Method in brief: (§2)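 FRAP reagent: acetate buffer (300 mM, pH 3.6), TPTZ (10 mM in 40 mM HCl) and FeCl3 (20 mM) at 10:1:1, diluted to 1/3 with methanol and pre-warmed to 37 °C. Diluted compound added, 20 min at 37 °C, A593. Values read from FeSO4·7H2O calibration curve; quercetin as reference.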

[3] = Antioxidant activity assessed as ferric ion reducing ability after 20 mins by FRAP assay; assay type: functional; method in brief: as §2

Compound	IC50 [1] [µM]	Activity (Rattus norvegicus)	IC50 (MOLT-4) [µM]	IC50 (MCF7) [µM]	IC50 (K562) [µM]	fold change (FC) [2]	Activity [3] [mM]
COc1cccc(/C=C/C(=O)c2cc3ccc(O)cc3oc2=O)c1OC	150	Dose-dependent effect	7	16.6	14.6	0.3	25.2
COc1cccc(/C=C/C(=O)c2cc3cc(O)ccc3oc2=O)c1OC	160	–	6.7	8.8	17.3	0.3	25.7
COc1cc(/C=C/C(=O)c2cc3cc(OCc4ccccc4)ccc3oc2=O)cc(OC)c1OC	1150	–	10.3	26.5	66.4	–	8.1
COc1cccc(COc2ccc3cc(C(=O)/C=C/c4ccccc4)c(=O)oc3c2)c1	890	–	> 100	33.7	> 100	–	10.4
O=c1c(O)c(-c2ccc(O)c(O)c2)oc2cc(O)cc(O)c12 [QUERCETIN]	8.12	–	–	–	–	–	87.1
COc1cccc(COc2ccc3cc(C(=O)/C=C/c4ccc(C)cc4)c(=O)oc3c2)c1	2630	–	> 50	> 50	> 50	–	6.6
COc1cccc(COc2ccc3cc(C(=O)/C=C/c4ccc(Cl)cc4Cl)c(=O)oc3c2)c1	480	–	–	–	–	–	7.1
COc1cccc(COc2ccc3cc(C(=O)/C=C/c4cccc(OC)c4OC)c(=O)oc3c2)c1	720	–	22.8	35.1	45.5	–	7.6
COC(=O)c1ccc(/C=C/C(=O)c2cc3ccc(O)cc3oc2=O)cc1	–	–	3.7	5.5	4.4	–	–
COc1ccc(/C=C/C(=O)c2cc3ccc(OCc4cccc(OC)c4)cc3oc2=O)cc1	930	–	> 100	> 100	> 100	–	14.3
O=C(/C=C/c1ccc2c(c1)OCO2)c1cc2ccc(O)cc2oc1=O	540	–	26.2	38.9	31.7	–	13.7
O=C(/C=C/c1ccc2c(c1)OCO2)c1cc2cc(OCc3ccccc3)ccc2oc1=O	570	–	> 50	> 50	> 50	–	12.6
COc1cccc(COc2ccc3cc(C(=O)/C=C/c4ccc5c(c4)OCO5)c(=O)oc3c2)c1	460	–	> 100	> 100	22.8	–	7.5
O=C(/C=C/c1ccc2c(c1)OCO2)c1cc2cc(O)ccc2oc1=O	480	–	2	9.7	14.6	–	15.3
COc1cccc(COc2ccc3cc(C(=O)/C=C/c4c(Cl)cccc4Cl)c(=O)oc3c2)c1	940	–	12.5	10.1	15.6	–	5.3
COC(=O)c1ccc(/C=C/C(=O)c2cc3cc(O)ccc3oc2=O)cc1	–	–	7.1	1.3	15.8	–	–
COc1cc(/C=C/C(=O)c2cc3cc(O)ccc3oc2=O)cc(OC)c1OC	180	–	3.9	10.9	8.8	–	9.6
COc1cccc(/C=C/C(=O)c2cc3cc(OCc4ccccc4)ccc3oc2=O)c1OC	1270	–	23.6	21.3	48.9	–	4.4
COc1cccc(COc2ccc3cc(C(=O)/C=C/c4cc(OC)ccc4OC)c(=O)oc3c2)c1	750	–	13.8	> 100	35.1	–	9.5
COc1cc(/C=C/C(=O)c2cc3ccc(O)cc3oc2=O)cc(OC)c1OC	190	Dose-dependent effect	3.8	8.8	7.3	–	8.7

— ChEMBL document CHEMBL2424586, “Polyoxygenated cinnamoylcoumarins as conformationally constrained analogs of cytotoxic diarylpentanoids: synthesis and biological activity” (Eur J Med Chem, 2013)
